Results from ChEMBL document CHEMBL4052823, “Extra Sugar on Vancomycin: New Analogues for Combating Multidrug-Resistant Staphylococcus aureus and Vancomycin-Resistant Enterococci” (J Med Chem, 2018).
In brackets after ≈: the same amount, converted by molar mass.

Legend:
Format in all cases: functional
[1] = system: Enterococcus faecium; assay: Antibacterial activity against glycopeptide-resistant Enterococcus faecium Efm-HS-0847 vanM after 24 hrs by broth microdilution method; settings: Efm-HS-0847, 24 h
In short: (§1)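 Broth microdilution in cation-adjusted Mueller-Hinton II broth. DMSO stocks were diluted in broth and twofold serially from 128 to 0.0625 μg/mL or lower. Each well was inoculated with ~10^5 CFU of exponential-phase bacteria and incubated at 37 °C for 24 h. MIC was the lowest concentration giving complete growth inhibition, read per CLSI. Growth controls contained broth plus DMSO.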

[2] = system: Staphylococcus aureus; assay: Antibacterial activity against vancomycin/methicillin-susceptible Staphylococcus aureus Newman […] after 24 hrs by broth microdilution method
In short: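 Broth microdilution in cation-adjusted Mueller-Hinton II broth. […] Each well received ~10^5 CFU of exponential-phase bacteria and was incubated at 37 °C for 24 h. MIC was taken as the lowest concentration giving complete growth inhibition, interpreted per CLSI.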

[3] = system: Staphylococcus aureus; assay: Antibacterial activity against healthcare-associated methicillin-resistant/vancomycin-intermediate Staphylococcus aureus Mu50 after 24 hrs by broth microdilution method; settings: Mu50, 24 h; in short: as §1
[4] = system: Enterococcus faecium; assay: Antibacterial activity against glycopeptide-resistant Enterococcus faecium Efm-HS-08257 vanM after 24 hrs by broth microdilution method; settings: Efm-HS-08257, 24 h; in short: as §1
[5] = system: Enterococcus faecium; assay: Antibacterial activity against glycopeptide-resistant Enterococcus faecium Efm-HS-vb01 vanB after 24 hrs by broth microdilution method; settings: Efm-HS-vb01, 24 h; in short: as §1
[6] = system: Enterococcus faecium; assay: Antibacterial activity against glycopeptide-resistant Enterococcus faecium Efm-HS-0649 vanA after 24 hrs by broth microdilution method; settings: Efm-HS-0649, 24 h; in short: as §1
[7] = system: Enterococcus faecium; assay: Antibacterial activity against glycopeptide-resistant Enterococcus faecium Efm-HS-06188 vanA after 24 hrs by broth microdilution method; settings: Efm-HS-06188, 24 h; in short: as §1

SMILES | MIC [1] [µg/mL] | MIC90 [2] [µg/mL] | MIC90 [3] [µg/mL] | MIC [4] [µg/mL] | MIC [5] [µg/mL] | MIC [6] [µg/mL] | MIC [7] [µg/mL]
CN[C@H](CC(C)C)C(=O)N[C@H]1C(=O)N[C@@H](CC(N)=O)C(=O)N[C@H]2C(=O)N[C@H]3C(=O)N[C@H](C(=O)N[C@H](C(=O)O)c4cc(O)c(CNCCO[C@H]5O[C@H](CO)[C@@H](O)[C@H](O)[C@@H]5O)c(O)c4-c4cc3ccc4O)[C@H](O)c3ccc(c(Cl)c3)Oc3cc2cc(c3O[C@@H]2O[C@H](CO)[C@@H](O)[C@H](O)[C@H]2O[C@H]2C[C@](C)(NCc3ccc(-c4ccc(Cl)cc4)cc3)[C@H](O)[C@H](C)O2)Oc2ccc(cc2Cl)[C@H]1O | 2 (≈ 1.06 µM) | 2 (≈ 1.06 µM) | 4 (≈ 2.12 µM) | 0.12 (≈ 0.0637 µM) | 2 (≈ 1.06 µM) | 0.5 (≈ 0.265 µM) | 1 (≈ 0.53 µM)
CN[C@H](CC(C)C)C(=O)N[C@H]1C(=O)N[C@@H](CC(N)=O)C(=O)N[C@H]2C(=O)N[C@H]3C(=O)N[C@H](C(=O)N[C@H](C(=O)O)c4cc(O)c(CNCP(=O)(O)O)c(O)c4-c4cc3ccc4O)[C@H](O)c3ccc(c(Cl)c3)Oc3cc2cc(c3O[C@@H]2O[C@H](CO)[C@@H](O)[C@H](O)[C@H]2O[C@H]2C[C@](C)(NCc3ccc(-c4ccc(Cl)cc4)cc3)[C@H](O)[C@H](C)O2)Oc2ccc(cc2Cl)[C@H]1O | 2 (≈ 1.13 µM) | 0.5 (≈ 0.282 µM) | 0.5 (≈ 0.282 µM) | 0.12 (≈ 0.0677 µM) | 0.25 (≈ 0.141 µM) | 2 (≈ 1.13 µM) | 4 (≈ 2.26 µM)
CN[C@H](CC(C)C)C(=O)N[C@H]1C(=O)N[C@@H](CC(N)=O)C(=O)N[C@H]2C(=O)N[C@H]3C(=O)N[C@H](C(=O)N[C@H](C(=O)NCCCN(C)C)c4cc(O)c(CNCCO[C@H]5O[C@H](CO)[C@@H](O)[C@H](O)[C@@H]5O)c(O)c4-c4cc3ccc4O)[C@H](O)c3ccc(c(Cl)c3)Oc3cc2cc(c3O[C@@H]2O[C@H](CO)[C@@H](O)[C@H](O)[C@H]2O[C@H]2C[C@](C)(NCc3ccc(-c4ccc(Cl)cc4)cc3)[C@H](O)[C@H](C)O2)Oc2ccc(cc2Cl)[C@H]1O | 2 (≈ 1.02 µM) | 2 (≈ 1.02 µM) | 4 (≈ 2.03 µM) | 0.5 (≈ 0.254 µM) | 4 (≈ 2.03 µM) | 0.5 (≈ 0.254 µM) | 1 (≈ 0.508 µM)
CN[C@H](CC(C)C)C(=O)N[C@H]1C(=O)N[C@@H](CC(N)=O)C(=O)N[C@H]2C(=O)N[C@H]3C(=O)N[C@H](C(=O)N[C@H](C(=O)NCCCN(C)C)c4cc(O)c(CNCCCNC(=O)[C@H](O)[C@@H](O)[C@H](O)[C@H](O)CO)c(O)c4-c4cc3ccc4O)[C@H](O)c3ccc(c(Cl)c3)Oc3cc2cc(c3O[C@@H]2O[C@H](CO)[C@@H](O)[C@H](O)[C@H]2O[C@H]2C[C@](C)(NCc3ccc(-c4ccc(Cl)cc4)cc3)[C@H](O)[C@H](C)O2)Oc2ccc(cc2Cl)[C@H]1O | 2 (≈ 1 µM) | 1 (≈ 0.5 µM) | 2 (≈ 1 µM) | 1 (≈ 0.5 µM) | 8 (≈ 4 µM) | 1 (≈ 0.5 µM) | 2 (≈ 1 µM)
CCCCCCCCCCNCCN[C@@]1(C)C[C@H](O[C@H]2[C@H](Oc3c4cc5cc3Oc3ccc(cc3Cl)[C@@H](O)[C@@H](NC(=O)[C@@H](CC(C)C)NC)C(=O)N[C@@H](CC(N)=O)C(=O)N[C@H]5C(=O)N[C@H]3C(=O)N[C@H](C(=O)N[C@H](C(=O)O)c5cc(O)c(CN[C@H]6C(O)O[C@H](CO)[C@H](O)[C@@H]6O)c(O)c5-c5cc3ccc5O)[C@H](O)c3ccc(c(Cl)c3)O4)O[C@H](CO)[C@@H](O)[C@@H]2O)O[C@@H](C)[C@H]1O (stereo partly drawn) | 8 (≈ 4.39 µM) | 0.12 (≈ 0.0658 µM) | 0.5 (≈ 0.274 µM) | 8 (≈ 4.39 µM) | 1 (≈ 0.548 µM) | 16 (≈ 8.77 µM) | 8 (≈ 4.39 µM)
CN[C@H](CC(C)C)C(=O)N[C@H]1C(=O)N[C@@H](CC(N)=O)C(=O)N[C@H]2C(=O)N[C@H]3C(=O)N[C@H](C(=O)N[C@H](C(=O)NCCCN(C)C)c4cc(O)c(C)c(O)c4-c4cc3ccc4O)[C@H](O)c3ccc(c(Cl)c3)Oc3cc2cc(c3O[C@@H]2O[C@H](CO)[C@@H](O)[C@H](O)[C@H]2O[C@H]2C[C@](C)(NCc3ccc(-c4ccc(Cl)cc4)cc3)[C@H](O)[C@H](C)O2)Oc2ccc(cc2Cl)[C@H]1O | 1 (≈ 0.572 µM) | 1 (≈ 0.572 µM) | 1 (≈ 0.572 µM) | 0.12 (≈ 0.0686 µM) | 2 (≈ 1.14 µM) | 0.5 (≈ 0.286 µM) | 1 (≈ 0.572 µM)
CCCCCCc1ccc(CN[C@@]2(C)C[C@H](O[C@H]3[C@H](Oc4c5cc6cc4Oc4ccc(cc4Cl)[C@@H](O)[C@@H](NC(=O)[C@@H](CC(C)C)NC)C(=O)N[C@@H](CC(N)=O)C(=O)N[C@H]6C(=O)N[C@H]4C(=O)N[C@H](C(=O)N[C@H](C(=O)O)c6cc(O)c(CN[C@H]7C(O)O[C@H](CO)[C@H](O)[C@@H]7O)c(O)c6-c6cc4ccc6O)[C@H](O)c4ccc(c(Cl)c4)O5)O[C@H](CO)[C@@H](O)[C@@H]3O)O[C@@H](C)[C@H]2O)cc1 (stereo partly drawn) | 32 (≈ 17.6 µM) | 0.25 (≈ 0.138 µM) | 0.5 (≈ 0.276 µM) | 16 (≈ 8.82 µM) | 1 (≈ 0.551 µM) | 8 (≈ 4.41 µM) | 8 (≈ 4.41 µM)
CCCCCCCCCN[C@@]1(C)C[C@H](O[C@H]2[C@H](Oc3c4cc5cc3Oc3ccc(cc3Cl)[C@@H](O)[C@@H](NC(=O)[C@@H](CC(C)C)NC)C(=O)N[C@@H](CC(N)=O)C(=O)N[C@H]5C(=O)N[C@H]3C(=O)N[C@H](C(=O)N[C@H](C(=O)O)c5cc(O)c(CNCCO)c(O)c5-c5cc3ccc5O)[C@H](O)c3ccc(c(Cl)c3)O4)O[C@H](CO)[C@@H](O)[C@@H]2O)O[C@@H](C)[C@H]1O |  | 0.12 (≈ 0.0728 µM) | 0.5 (≈ 0.303 µM) |  |  |  | 
CCCCCCCCCN[C@@]1(C)C[C@H](O[C@H]2[C@H](Oc3c4cc5cc3Oc3ccc(cc3Cl)[C@@H](O)[C@@H](NC(=O)[C@@H](CC(C)C)NC)C(=O)N[C@@H](CC(N)=O)C(=O)N[C@H]5C(=O)N[C@H]3C(=O)N[C@H](C(=O)N[C@H](C(=O)O)c5cc(O)c(CNCCCNC(=O)[C@H](O)[C@@H](O)[C@H](O)[C@H](O)CO)c(O)c5-c5cc3ccc5O)[C@H](O)c3ccc(c(Cl)c3)O4)O[C@H](CO)[C@@H](O)[C@@H]2O)O[C@@H](C)[C@H]1O |  | 0.5 (≈ 0.272 µM) | 2 (≈ 1.09 µM) |  |  |  | 
CN[C@H](CC(C)C)C(=O)N[C@H]1C(=O)N[C@@H](CC(N)=O)C(=O)N[C@H]2C(=O)N[C@H]3C(=O)N[C@H](C(=O)N[C@H](C(=O)O)c4cc(O)c(CNCCCNC(=O)[C@H](O)[C@@H](O)[C@H](O[C@@H]5O[C@H](CO)[C@H](O)[C@H](O)[C@H]5O)[C@H](O)CO)c(O)c4-c4cc3ccc4O)[C@H](O)c3ccc(c(Cl)c3)Oc3cc2cc(c3O[C@@H]2O[C@H](CO)[C@@H](O)[C@H](O)[C@H]2O[C@H]2C[C@](C)(NCc3ccc(-c4ccc(Cl)cc4)cc3)[C@H](O)[C@H](C)O2)Oc2ccc(cc2Cl)[C@H]1O |  | 0.25 (≈ 0.12 µM) | 0.5 (≈ 0.241 µM) |  |  |  | 
CN[C@H](CC(C)C)C(=O)N[C@H]1C(=O)N[C@@H](CC(N)=O)C(=O)N[C@H]2C(=O)N[C@H]3C(=O)N[C@H](C(=O)N[C@H](C(=O)O)c4cc(O)c(CNCCO)c(O)c4-c4cc3ccc4O)[C@H](O)c3ccc(c(Cl)c3)Oc3cc2cc(c3O[C@@H]2O[C@H](CO)[C@@H](O)[C@H](O)[C@H]2O[C@H]2C[C@](C)(NCc3ccc(-c4ccncc4)cc3)[C@H](O)[C@H](C)O2)Oc2ccc(cc2Cl)[C@H]1O |  | 0.5 (≈ 0.296 µM) | 2 (≈ 1.18 µM) |  |  |  | 
CCCCCCCCCCNCCN[C@@]1(C)C[C@H](O[C@H]2[C@H](Oc3c4cc5cc3Oc3ccc(cc3Cl)[C@@H](O)[C@@H](NC(=O)[C@@H](CC(C)C)NC)C(=O)N[C@@H](CC(N)=O)C(=O)N[C@H]5C(=O)N[C@H]3C(=O)N[C@H](C(=O)N[C@H](C(=O)O)c5cc(O)c(CNCCO[C@@H]6O[C@H](CO)[C@H](O)[C@H](O)[C@H]6O)c(O)c5-c5cc3ccc5O)[C@H](O)c3ccc(c(Cl)c3)O4)O[C@H](CO)[C@@H](O)[C@@H]2O)O[C@@H](C)[C@H]1O |  | 0.5 (≈ 0.268 µM) | 2 (≈ 1.07 µM) |  |  |  | 
CCCCCCCCCCN[C@@]1(C)C[C@H](O[C@H]2[C@H](Oc3c4cc5cc3Oc3ccc(cc3Cl)[C@@H](O)[C@@H](NC(=O)[C@@H](CC(C)C)NC)C(=O)N[C@@H](CC(N)=O)C(=O)N[C@H]5C(=O)N[C@H]3C(=O)N[C@H](C(=O)N[C@H](C(=O)O)c5cc(O)c(CNCCCNC(=O)[C@H](O)[C@@H](O)[C@H](O)[C@H](O)CO)c(O)c5-c5cc3ccc5O)[C@H](O)c3ccc(c(Cl)c3)O4)O[C@H](CO)[C@@H](O)[C@@H]2O)O[C@@H](C)[C@H]1O |  | 0.12 (≈ 0.0647 µM) | 0.5 (≈ 0.27 µM) |  |  |  | 
CN[C@H](CC(C)C)C(=O)N[C@H]1C(=O)N[C@@H](CC(N)=O)C(=O)N[C@H]2C(=O)N[C@H]3C(=O)N[C@H](C(=O)N[C@H](C(=O)O)c4cc(O)c(CNCCCNC(=O)[C@H](O)[C@@H](O)[C@H](O)[C@H](O)CO)c(O)c4-c4cc3ccc4O)[C@H](O)c3ccc(c(Cl)c3)Oc3cc2cc(c3O[C@@H]2O[C@H](CO)[C@@H](O)[C@H](O)[C@H]2O[C@H]2C[C@](C)(NCc3ccc4ccccc4c3)[C@H](O)[C@H](C)O2)Oc2ccc(cc2Cl)[C@H]1O |  | 1 (≈ 0.539 µM) | 4 (≈ 2.16 µM) |  |  |  | 
